NPY2 pot ag: NPY-Y2 potentiators or agonists, primary screen, cell-based; cells expressing NPY-Y2, potentiator/agonist read-out; Neuropeptide Y receptor type 2 (Homo sapiens), P49146; activation, % at 3.6 µM; hit rate 0.45% among 220,000; in the data active = activation above about 27%;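 also: cells stimulated with NPY near EC25 plus isoproterenol at EC100; 0% = vehicle plus submaximal agonist and 100% = vehicle plus saturating agonist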
NPY-Y1 PAM-ag: NPY-Y1 receptor potentiators or agonists, primary screen, cell-based | AID 1304, 2008 | NPY-Y1 expressing cells, potentiator/agonist activation | hit rate 0.37% among 220,000 | activation, % at 3.6 µM; in the data active = activation above about 33%, passing the limit was not always enough;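 also: cells stimulated with NPY at EC10 then isoproterenol at EC100; 0% = low agonist plus stimulus and 100% = saturating agonist plus stimulus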
Furin inhibitor: human furin inhibitors, primary screen, biochemical, fluorescence intensity; P09958; purified furin, fluorogenic substrate cleavage; inhibition, % at 20 µM or 30 µM; hit rate 0.061% among 220,000; in the data active = inhibition above about 25%
Target sequence (P09958 108-714 limits assumed): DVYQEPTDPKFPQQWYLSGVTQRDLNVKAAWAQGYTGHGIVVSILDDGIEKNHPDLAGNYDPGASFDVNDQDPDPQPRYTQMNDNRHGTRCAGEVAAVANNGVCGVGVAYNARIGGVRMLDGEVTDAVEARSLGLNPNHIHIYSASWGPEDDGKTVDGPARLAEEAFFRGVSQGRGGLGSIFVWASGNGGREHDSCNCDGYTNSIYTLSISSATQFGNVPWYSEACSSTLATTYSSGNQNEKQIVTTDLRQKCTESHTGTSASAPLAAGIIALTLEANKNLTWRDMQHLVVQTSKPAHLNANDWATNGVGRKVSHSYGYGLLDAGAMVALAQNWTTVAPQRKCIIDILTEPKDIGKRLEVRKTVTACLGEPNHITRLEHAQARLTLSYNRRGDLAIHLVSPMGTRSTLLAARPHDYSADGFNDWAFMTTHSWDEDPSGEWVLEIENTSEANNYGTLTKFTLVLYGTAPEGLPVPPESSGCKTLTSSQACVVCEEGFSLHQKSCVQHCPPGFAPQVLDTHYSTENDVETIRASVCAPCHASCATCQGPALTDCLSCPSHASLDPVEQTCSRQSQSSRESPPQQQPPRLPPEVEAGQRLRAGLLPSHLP
NPY Y2 blocker: NPY-Y2 receptor antagonists, primary screen, cell-based; Neuropeptide Y receptor type 2 (Homo sapiens), P49146; NPY-Y2 expressing cells, antagonist mode; inhibition, % at 2.7 µM; hit rate 0.99% among 140,000; AID 793, 2007; in the data active = inhibition above about 17%;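 also: 0% = vehicle with agonist challenge and 100% = reference antagonist with challenge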
KCC2 mod: KCC2 cotransporter modulators, thallium flux, primary screen, cell-based, HEK293 KCC2, FluoZin-2 fluorescence, MLSMR | B-score of Tl+ flux slope (higher = more flux/activation; lower = inhibition) at 10 µM | hit rate 2.2% among 190,000 | KCC2 cells, thallium flux FluoZin-2 fluorescence;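 active = thallium flux slope and its plate-corrected score both differing from the plate sample mean at a set confidence after two filtering rounds, in either direction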;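 also: slope of fluorescence scaled to starting intensity during 10 to 20 s after thallium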
NPY-Y1 antag: NPY-Y1 receptor antagonists, primary screen, cell-based | Neuropeptide Y receptor type 1 (Homo sapiens), P25929 | AID 1040, 2008 | HEK293-CNG Y1 cells, membrane potential fluorescence; NPY at EC95, then isoproterenol | inhibition, % at 3.6 µM | hit rate 1% among 200,000;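 active = inhibition above the campaign mean inhibition of all tested compounds plus 3 SD, cut at about 20% in these data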;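 also: 0% = DMSO wells given NPY plus isoproterenol and 100% = isoproterenol alone without NPY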
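Assay system: HEK293 cells with Y1 receptor plus CNG channel | Probe or stimulus: NPY (25 nM), isoproterenol (1 µM), Ro 20-1724 (25 µM) | Timing: Compound incubation 1 h at room temperature, readout 45 min post-stimulation | Measured by: Membrane-potential fluorescent dye readout | Benchmarks: High control isoproterenol alone, low control NPY with isoproterenol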
NPY1 antag ctr: NPY-Y1 receptor antagonists, selectivity check, counter-screen for NPY-Y2 antagonist project, cell-based | AID 1256, 2008 | shares compounds with NPY Y2 blocker | inhibition, % at 3.6 µM | cell-based NPY-Y1 antagonism counterscreen | hit rate 19% among 710; in the data active = inhibition above about 20%;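 also: cells challenged with NPY then isoproterenol with cAMP sensed through a CNG channel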
NPY-Y2 ant conf: NPY-Y2 receptor antagonists, retest of hits, confirmation, HEK293-CNG cells, membrane potential fluorescence, triplicate; inhibition, % at 2.8 µM; HEK293 NPY-Y2 CNG channel; shares compounds with NPY Y2 blocker; hit rate 32% among 710;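 active = mean inhibition of triplicate wells above the hit cutoff set in the primary screen, cut at about 17% in these data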;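 also: 0% = DMSO with NPY challenge and 100% = BIIE0246 high control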
Starred values were filed as active, the others as inactive; · = no result shown. Compounds with a hit are over-represented: about 3.7% of the library has one in this group of screens.

SMILES	NPY2 pot ag	NPY-Y1 PAM-ag	Furin inhibitor	NPY Y2 blocker	KCC2 mod	NPY-Y1 antag	NPY1 antag ctr	NPY-Y2 ant conf
CC(C)COc1ccc(C(=O)OC2CC(C)(C)OCC2CN(C)C)cc1 (configuration not stated)	-32.5	-33.9	-16.9	23.7*	·	15.5	15.7	30.5*
Cc1cccc(NC(=O)N2CCN(Cc3ccc4c(c3)OCO4)CC2)c1C	12.1	12.3	-26.2	·	-0.233	6.2	·	·
COC(=O)c1sc(N)c(C(=O)OC)c1CSc1nc2sc3c(c2c(=O)n1C)CCC3	-0.2	-13.6	-29.6	-0.7	0.268	-6.9	·	·
Cc1cc2c(c(Sc3ccccc3)n1)C(=O)OC2	4.6	12.5	-16.6	22.2*	-0.592	0.4	-1.9	-0.2
O=C(COC(=O)/C=C/c1ccc(F)cc1)Nc1ccccc1-c1ccccc1	-2.7	-18.6	-20.1	17.8*	1.19	2.8	12.2	14.0
c1ccc(-c2nc(N3CCCCC3)nc3ccccc23)cc1	-18.4	-38.6	-14.6	5.8	1.91	4.4	·	·
COc1ccc(-c2noc(-c3ccccc3-c3ccccc3)n2)cc1OC	-25.2	-61.0	-4.7	17.9*	0.387	12.2	6.0	15.4
O=[N+]([O-])c1ccccc1/C=N/n1c(-c2cccnc2)n[nH]c1=S	10.3	-11.8	-0.3	1.4	-1.04	-1.5	·	·
CCOc1ccc(Cc2c(Cl)nc(SC)nc2N(C)C)cc1	-23.5	-45.2	-6.8	49.9*	-1.07	11.6	62.8*	50.4*
OCCNCc1cc(Br)ccc1OCc1ccccc1Cl	-24.7	-68.1	-25.4	21.9*	1.25	4.8	9.5	16.1
O=C(O)CSc1nnnn1-c1ccccc1	-3.5	-24.1	-1.6	0.0	-0.643	4.0	·	·
O=C(Cc1ccccc1)Nn1cnc2ccccc21	-7.1	3.4	-13.8	24.7*	0.734	3.3	1.8	-0.3
Cc1ccc(NC(=O)C2c3ccccc3Oc3ccccc32)c(C)c1	-14.2	10.6	-18.8	7.8	0.431	6.7	·	·
CCCc1cc(=O)[nH]c(SCC(=O)c2cc(C)n(C)c2C)n1	-9.4	-39.5	-20.5	18.8*	-0.448	2.6	4.0	10.8
O=C(Nc1nccs1)c1cncc(Br)c1	-9.6	15.1	-6.6	·	-0.573	0.1	·	·
CCC1Oc2ccc(C)cc2N(CC(=O)NCCC2=CCCCC2)C1=O (configuration not stated)	5.3	5.5	-9.2	19.1*	-2.77	8.0	13.7	11.9
COc1cccc(C(c2nnnn2Cc2ccccc2)N2CCN(C3CCCC3)CC2)c1OC (configuration not stated)	-12.2	-33.6	-0.2	18.4*	0.7	0.5	6.5	6.4
COc1cc(S(=O)(=O)N(Cc2ccccc2)Cc2ccccn2)ccc1-n1cnnn1	-13.4	-13.4	-9.6	0.1	-0.854	4.2	·	·
CC1CC(N(C(=O)c2ccccc2Cl)c2ccccc2)c2ccccc2N1 (configuration not stated)	-13.4	3.2	-22.2	18.5*	·	8.0	62.1*	71.8*
Cc1c(Cl)cccc1-n1c(SCC(=O)NCc2ccccc2Cl)nnc1-c1ccncc1	-5.9	21.1	-8.3	0.5	-0.365	-3.9	·	·
CC/C(=N\OC(=O)c1ccc(OC(C)C)cc1)c1ccc(C)cc1	-18.0	-11.8	8.6	20.1*	-0.283	12.1	9.9	14.2
CCCC(C)C1C(C#N)=C(N)Oc2cc(C)oc(=O)c21 (configuration not stated)	20.2	24.7	23.6	2.4	-1.67	-11.0	·	·
O=S(=O)(c1cccc(NC(=S)N2CCN(c3ccc(F)cc3)CC2)c1)C(F)F	8.8	8.8	-22.3	-2.4	-1.69	-9.6	·	·
O=C(CN1C(=O)CSc2ccc(S(=O)(=O)N3CCOCC3)cc21)NCCCN1CCc2ccccc2C1	11.2	15.6	-14.4	·	-0.362	-0.4	·	·
CCOc1ccc(NC(=O)C2(c3ccc(OC)c(OC)c3)CCCC2)cc1	-2.1	-15.9	-30.1	27.1*	0.815	8.4	4.0	3.2
SMILES	NPY2 pot ag	NPY-Y1 PAM-ag	Furin inhibitor	NPY Y2 blocker	KCC2 mod	NPY-Y1 antag	NPY1 antag ctr	NPY-Y2 ant conf
C#CCn1c(S(=O)(=O)Cc2ccc(C)cc2)nc(-c2ccccc2)c1-c1ccccc1	-17.0	-19.7	3.1	21.5*	-0.324	15.7	14.9	10.9
CN1CCc2nc3ccc(Cl)cc3c(-c3ccccc3Cl)c2C1	4.2	-25.9	-22.4	5.6	-2.2	8.2	·	·
CCN(CC)S(=O)(=O)c1cccc(NC(=O)COc2ccc(C#N)cc2OC)c1	-13.6	-37.3	-10.1	2.1	-0.437	16.7	·	·
CCOc1ccc(OCCSc2nnnn2-c2ccccc2)cc1	-24.5	-26.6	-1.1	7.2	-0.0898	8.6	·	·
COC(=O)c1cc(-c2ccc(OC)c(OC)c2)on1	-23.5	-36.5	-4.2	28.1*	-1.2	12.2	27.6*	50.2*
COc1cc(-c2cc(C(=O)Nc3c(Cl)cc(Cl)cc3Cl)c3ccccc3n2)cc(OC)c1OC	-23.6	-34.0	-15.5	40.1*	0.164	-0.4	48.8*	73.5*
Cn1c(-c2sc3ccccc3c2Cl)n[nH]c1=S	-26.1	-29.8	-8.6	17.3*	12.7*	18.3	14.8	12.1
Cc1cccnc1NC(=O)NC(=O)c1ccc(C(C)(C)C)s1	-11.9	2.5	-7.6	·	-0.145	·	·	·
Cc1cccc(NC(=S)NNC(=S)NCc2ccccc2)c1	-7.4	18.7	-5.2	29.1*	·	10.2	16.8	22.3*
O=[N+]([O-])c1ccc(N2CCN(S(=O)(=O)c3ccccc3)CC2)c2cccnc12	-4.4	10.4	-16.3	·	-0.739	-3.7	·	·
C/C=C(/C)C(=O)O[C@@H]1c2c(ccc3ccc(=O)oc23)O[C@@H]1C(C)(C)OC(=O)/C(C)=C\C	-7.1	-38.8	-29.9	18.8*	-0.0548	19.7	15.6	31.6*
CCC(c1nnnn1Cc1ccc2c(c1)OCO2)N1CCN(c2ccccc2)CC1 (configuration not stated)	-40.6	-24.0	-3.8	17.5*	·	19.9	13.1	7.9

Compound activity from PubChem BioAssay.
